Measured values published in ChEMBL document CHEMBL1154447, “Synthesis, antimicrobial activity, pharmacophore analysis of some new 2-(substitutedphenyl/benzyl)-5-[(2-benzofuryl)carboxamido]benzoxazoles” (2008).
Values after ≈ are worked out from the molar mass of the structure shown.

Assays:
Format in all cases: functional
Pseudomonas aeruginosa [1] = assay: Antibacterial activity against gentamicin-resistant Pseudomonas aeruginosa isolate after 24 hrs by twofold serial dilution technique
Outline: (§1)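 Broth microdilution in Mueller-Hinton broth. Strains were subcultured overnight on MHA at 37 °C and passaged at least twice. McFarland 0.5 cultures […] were diluted to 10⁵ cfu/ml, giving 10⁴ cfu/ml per well, against two-fold dilutions from 1000 to 0.06. Solvent and medium controls were included. Plates were held at 37 °C in a humid chamber for 24 h, in triplicate. MIC is the lowest concentration with no macroscopic growth.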

Bacillus subtilis [2] = assay: Antibacterial activity against ceftriaxone-resistant Bacillus subtilis isolate after 24 hrs by twofold serial dilution technique; outline: as §1
Staphylococcus aureus [3] = assay: Antibacterial activity against methicillin-resistant Staphylococcus aureus isolate after 24 hrs by twofold serial dilution technique; outline: as §1
Klebsiella pneumoniae [4] = assay: Antibacterial activity against Klebsiella pneumoniae isolate containing extended spectrum beta lactamase after 24 hrs by twofold serial dilution technique
Outline: (§2)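 Broth microdilution in Mueller-Hinton broth. Isolates were subcultured overnight on MHA at 37 °C and passaged at least twice. McFarland 0.5 cultures […] were diluted to 10⁵ cfu/ml, giving 10⁴ cfu/ml per well, over two-fold compound dilutions. Plates were incubated at 37 °C in a humid chamber for 24 h. MIC was the lowest concentration completely inhibiting macroscopic growth. Triplicate per run.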

Bacillus subtilis [5] = assay: Antibacterial activity against Bacillus subtilis ATCC 6633 after 24 hrs by twofold serial dilution technique; outline: as §1
Pseudomonas aeruginosa [6] = assay: Antibacterial activity against Pseudomonas aeruginosa […] after 24 hrs by twofold serial dilution technique; outline: as §2
Klebsiella pneumoniae [7] = assay: Antibacterial activity against Klebsiella pneumoniae RSHM 574 after 24 hrs by twofold serial dilution technique; outline: as §2
Escherichia coli [8] = assay: Antibacterial activity against Escherichia coli ATCC 25922 after 24 hrs by twofold serial dilution technique; outline: as §2
Escherichia coli [9] = assay: Antibacterial activity against Escherichia coli isolate containing extended spectrum beta lactamase after 24 hrs by twofold serial dilution technique; outline: as §2
Staphylococcus aureus [10] = assay: Antibacterial activity against Staphylococcus aureus ATCC 25923 after 24 hrs by twofold serial dilution technique; outline: as §2
Candida albicans [11] = assay: Antifungal activity against Candida albicans ATCC 10231 after 48 hrs by twofold serial dilution technique; settings: ATCC 10231, 48 h
Outline: (§3)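 Yeasts were subcultured on SDA at 35 °C for 24-48 h and passaged twice. Broth microdilution followed CLSI M27-A in RPMI-1640 with L-glutamine, MOPS-buffered to pH 7. Inoculum was McFarland 0.5 (10⁶ cfu/ml) diluted to 10⁴ cfu/ml, giving 10³ cfu/ml per well. Incubated at 35 °C in a humid chamber and read at 48 h as the lowest concentration with no macroscopic growth. Triplicate per run.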

Pichia kudriavzevii = assay: Antifungal activity against Candida krusei ATCC 6258 after 48 hrs by twofold serial dilution technique; settings: ATCC 6258, 48 h; outline: as §3
Candida albicans [12] = assay: Antifungal activity against biofilm-positive Candida albicans isolate after 48 hrs by twofold serial dilution technique; outline: as §3

Compound | MIC (Pseudomonas aeruginosa [1]) [µg/mL] | MIC (Bacillus subtilis [2]) [µg/mL] | MIC (Staphylococcus aureus [3]) [µg/mL] | MIC (Klebsiella pneumoniae [4]) [µg/mL] | MIC (Bacillus subtilis [5]) [µg/mL] | MIC (Pseudomonas aeruginosa [6]) [µg/mL] | MIC (Klebsiella pneumoniae [7]) [µg/mL] | MIC (Escherichia coli [8]) [µg/mL] | MIC (Escherichia coli [9]) [µg/mL] | MIC (Staphylococcus aureus [10]) [µg/mL] | MIC (Candida albicans [11]) [µg/mL] | MIC (Pichia kudriavzevii) [µg/mL] | MIC (Candida albicans [12]) [µg/mL] | MIC (Bacillus subtilis [5]; ATCC 6633, 24 h) [µg/mL] | MIC (Escherichia coli [8]; ATCC 25922, 24 h) [µg/mL] | MIC (Staphylococcus aureus [10]; ATCC 25923, 24 h) [µg/mL]
GENTAMICIN | 62.5 | 0.12 | 7.8 | 7.8 | 0.24 | 31.2 | 0.24 | 0.48 | 15.6 | 0.48 | – | – | – | – | – | –
OC(Cn1cncn1)(Cn1cncn1)c1ccc(F)cc1F [FLUCONAZOLE] | – | – | – | – | – | – | – | – | – | – | 1.9 (≈ 6.2 µM) | 15.6 (≈ 51 µM) | 0.48 (≈ 1.57 µM) | – | – | –
CCc1ccc(-c2nc3cc(NC(=O)c4cc5ccccc5o4)ccc3o2)cc1 | 62.5 (≈ 163 µM) | 125 (≈ 327 µM) | 62.5 (≈ 163 µM) | 125 (≈ 327 µM) | – | 62.5 (≈ 163 µM) | 62.5 (≈ 163 µM) | – | 125 (≈ 327 µM) | – | 62.5 (≈ 163 µM) | 125 (≈ 327 µM) | 62.5 (≈ 163 µM) | 500 (≈ 1310 µM) | 62.5 (≈ 163 µM) | 125 (≈ 327 µM)
O=C(Nc1ccc2oc(-c3ccc(F)cc3)nc2c1)c1cc2ccccc2o1 | 62.5 (≈ 168 µM) | 125 (≈ 336 µM) | 31.2 (≈ 83.9 µM) | 125 (≈ 336 µM) | – | 31.2 (≈ 83.9 µM) | 62.5 (≈ 168 µM) | – | 125 (≈ 336 µM) | – | 62.5 (≈ 168 µM) | 125 (≈ 336 µM) | 62.5 (≈ 168 µM) | 500 (≈ 1340 µM) | 62.5 (≈ 168 µM) | 125 (≈ 336 µM)
O=C(Nc1ccc2oc(Cc3ccc(F)cc3)nc2c1)c1cc2ccccc2o1 | 125 (≈ 324 µM) | 125 (≈ 324 µM) | 62.5 (≈ 162 µM) | 125 (≈ 324 µM) | – | 62.5 (≈ 162 µM) | 62.5 (≈ 162 µM) | – | 125 (≈ 324 µM) | – | 62.5 (≈ 162 µM) | 250 (≈ 647 µM) | 62.5 (≈ 162 µM) | 125 (≈ 324 µM) | 62.5 (≈ 162 µM) | 125 (≈ 324 µM)
CO[C@H]1/C=C/O[C@@]2(C)Oc3c(C)c(O)c4c(O)c(c(/C=N/N5CCN(C)CC5)c(O)c4c3C2=O)NC(=O)/C(C)=C\C=C\[C@H](C)[C@H](O)[C@@H](C)[C@@H](O)[C@@H](C)[C@H](OC(C)=O)[C@@H]1C [RIFAMPIN] | > 500 | 3.9 (≈ 4.74 µM) | 0.9 (≈ 1.09 µM) | 7.8 (≈ 9.48 µM) | – | > 500 | 1.9 (≈ 2.31 µM) | – | 3.9 (≈ 4.74 µM) | – | – | – | – | 0.12 (≈ 0.146 µM) | 1.9 (≈ 2.31 µM) | 0.06 (≈ 0.0729 µM)
O=C(Nc1ccc2oc(Cc3ccccc3)nc2c1)c1cc2ccccc2o1 | 62.5 (≈ 170 µM) | 125 (≈ 339 µM) | 62.5 (≈ 170 µM) | 62.5 (≈ 170 µM) | – | 31.2 (≈ 84.8 µM) | 62.5 (≈ 170 µM) | – | 62.5 (≈ 170 µM) | – | 62.5 (≈ 170 µM) | 31.2 (≈ 84.8 µM) | 31.2 (≈ 84.8 µM) | 125 (≈ 339 µM) | 62.5 (≈ 170 µM) | 125 (≈ 339 µM)
CC1(C)S[C@@H]2[C@H](NC(=O)[C@H](N)c3ccccc3)C(=O)N2[C@H]1C(=O)O.O.O.O [AMPICILLIN TRIHYDRATE] | > 500 | 0.48 | 1.9 | 15.6 | – | > 500 | 0.48 | – | > 15.6 | – | – | – | – | 0.48 | 3.9 | 0.48
O=C(Nc1ccc2oc(Cc3ccc(Br)cc3)nc2c1)c1cc2ccccc2o1 | 15.6 (≈ 34.9 µM) | 125 (≈ 279 µM) | 62.5 (≈ 140 µM) | 62.5 (≈ 140 µM) | – | 31.2 (≈ 69.9 µM) | 62.5 (≈ 140 µM) | – | 125 (≈ 279 µM) | – | 62.5 (≈ 140 µM) | 62.5 (≈ 140 µM) | 62.5 (≈ 140 µM) | 125 (≈ 279 µM) | 62.5 (≈ 140 µM) | 125 (≈ 279 µM)
O=C(Nc1ccc2oc(-c3ccccc3)nc2c1)c1cc2ccccc2o1 | 62.5 (≈ 176 µM) | 250 (≈ 705 µM) | 62.5 (≈ 176 µM) | 125 (≈ 353 µM) | – | 62.5 (≈ 176 µM) | 62.5 (≈ 176 µM) | – | 125 (≈ 353 µM) | – | 62.5 (≈ 176 µM) | 62.5 (≈ 176 µM) | 62.5 (≈ 176 µM) | 125 (≈ 353 µM) | 62.5 (≈ 176 µM) | 62.5 (≈ 176 µM)
Cc1ccc(Cc2nc3cc(NC(=O)c4cc5ccccc5o4)ccc3o2)cc1 | 125 (≈ 327 µM) | 125 (≈ 327 µM) | 62.5 (≈ 163 µM) | 125 (≈ 327 µM) | – | 62.5 (≈ 163 µM) | 62.5 (≈ 163 µM) | – | 125 (≈ 327 µM) | – | 62.5 (≈ 163 µM) | 250 (≈ 654 µM) | 62.5 (≈ 163 µM) | 125 (≈ 327 µM) | 62.5 (≈ 163 µM) | 125 (≈ 327 µM)
CC(C)(C)c1ccc(-c2nc3cc(NC(=O)c4cc5ccccc5o4)ccc3o2)cc1 | 125 (≈ 305 µM) | 125 (≈ 305 µM) | 62.5 (≈ 152 µM) | 125 (≈ 305 µM) | – | 62.5 (≈ 152 µM) | 62.5 (≈ 152 µM) | – | 125 (≈ 305 µM) | – | 62.5 (≈ 152 µM) | 125 (≈ 305 µM) | 62.5 (≈ 152 µM) | 125 (≈ 305 µM) | 62.5 (≈ 152 µM) | 125 (≈ 305 µM)
O=C(Nc1ccc2oc(-c3ccccc3Br)nc2c1)c1cc2ccccc2o1 | 62.5 (≈ 144 µM) | 125 (≈ 289 µM) | 31.2 (≈ 72.1 µM) | 125 (≈ 289 µM) | – | 62.5 (≈ 144 µM) | 62.5 (≈ 144 µM) | – | 125 (≈ 289 µM) | – | 62.5 (≈ 144 µM) | 250 (≈ 577 µM) | 62.5 (≈ 144 µM) | 500 (≈ 1150 µM) | 62.5 (≈ 144 µM) | 125 (≈ 289 µM)
C[C@@H]1[C@H](O)[C@@H](C)/C=C/C=C/C=C/C=C/C=C/C=C/C=C/[C@H](O[C@@H]2O[C@H](C)[C@@H](O)[C@H](N)[C@@H]2O)C[C@@H]2O[C@](O)(C[C@@H](O)C[C@@H](O)[C@H](O)CC[C@@H](O)C[C@@H](O)CC(=O)O[C@H]1C)C[C@H](O)[C@H]2C(=O)O [AMPHOTERICIN B] | – | – | – | – | – | – | – | – | – | – | 0.48 (≈ 0.519 µM) | 1.9 (≈ 2.06 µM) | 0.24 (≈ 0.26 µM) | – | – | –
O=C(Nc1ccc2oc(Cc3ccc(Cl)cc3)nc2c1)c1cc2ccccc2o1 | 125 (≈ 310 µM) | 125 (≈ 310 µM) | 125 (≈ 310 µM) | 125 (≈ 310 µM) | – | 31.2 (≈ 77.6 µM) | 62.5 (≈ 155 µM) | – | 125 (≈ 310 µM) | – | 62.5 (≈ 155 µM) | 125 (≈ 310 µM) | 62.5 (≈ 155 µM) | 125 (≈ 310 µM) | 62.5 (≈ 155 µM) | 125 (≈ 310 µM)
CC1COc2c(N3CCN(C)CC3)c(F)cc3c(=O)c(C(=O)O)cn1c23 (stereo not given) [OFLOXACIN] | 62.5 (≈ 173 µM) | 3.9 (≈ 10.8 µM) | 1.9 (≈ 5.26 µM) | 3.9 (≈ 10.8 µM) | – | 62.5 (≈ 173 µM) | 0.12 (≈ 0.332 µM) | – | 7.8 (≈ 21.6 µM) | – | – | – | – | 0.12 (≈ 0.332 µM) | – | 0.12 (≈ 0.332 µM)
